Reference: ChEMBL document CHEMBL1765012, “Novel interactions of fluorinated nucleotide derivatives targeting orotidine 5'-monophosphate decarboxylase” (J Med Chem, 2011)
The source made the active and inactive calls. No cut-off for these calls is given here.

Test system: CHO
Assay: Cytotoxicity against CHO cells
Format: cell-based
Conditions: Cricetulus griseus

Row | Structure (SMILES) | IC50
1 | N#Cc1cc(=O)[nH]c(=O)n1[C@@H]1O[C@H](CO)[C@@H](O)[C@H]1F | > 0.6 mM
2 | O=c1cc(I)n([C@@H]2O[C@H](CO)[C@@H](O)[C@H]2F)c(=O)[nH]1 | 1.36 mM
3 | N#Cc1cn([C@@H]2O[C@H](CO)[C@@H](O)[C@H]2F)c(=O)[nH]c1=O | > 1 mM
4 | NC(=O)c1cc(=O)[nH]c(=O)n1[C@@H]1O[C@H](CO)[C@@H](O)[C@H]1F | > 1 mM
5 | [N-]=[N+]=Nc1cc(=O)[nH]c(=O)n1[C@@H]1O[C@H](CO)[C@@H](O)[C@H]1F | > 2 mM

Test system: Plasmodium falciparum
Assay: Antimalarial activity against Plasmodium falciparum 3D7
Format: functional, organism-based
Conditions: not given

Row | Structure (SMILES) | IC50
6 | N#Cc1cc(=O)[nH]c(=O)n1[C@@H]1O[C@H](CO)[C@@H](O)[C@H]1F | > 1 mM
7 | O=c1cc(I)n([C@@H]2O[C@H](CO)[C@@H](O)[C@H]2F)c(=O)[nH]1 | > 6 mM
8 | N#Cc1cn([C@@H]2O[C@H](CO)[C@@H](O)[C@H]2F)c(=O)[nH]c1=O | 1.09 mM
9 | NC(=O)c1cc(=O)[nH]c(=O)n1[C@@H]1O[C@H](CO)[C@@H](O)[C@H]1F | > 2 mM
10 | [N-]=[N+]=Nc1cc(=O)[nH]c(=O)n1[C@@H]1O[C@H](CO)[C@@H](O)[C@H]1F | > 1 mM

Molecular target: Orotidine 5'-phosphate decarboxylase (Methanobacterium thermoautotrophicum) (UniProt O26232)
Sequence (O26232 whole entry, looked up): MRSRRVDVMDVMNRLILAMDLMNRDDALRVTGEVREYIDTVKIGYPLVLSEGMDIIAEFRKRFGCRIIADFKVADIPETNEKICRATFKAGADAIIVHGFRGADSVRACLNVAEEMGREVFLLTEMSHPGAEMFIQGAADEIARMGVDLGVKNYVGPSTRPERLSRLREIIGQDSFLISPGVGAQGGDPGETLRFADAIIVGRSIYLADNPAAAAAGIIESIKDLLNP
Assay: Covalent binding affinity to Methanobacterium thermoautotrophicum 5'-monophosphate decarboxylase by mass spectroscopy analysis
Conditions: Methanothermobacter thermautotrophicus
Summary of the method: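 Mt ODCase incubated overnight at room temperature with inhibitor (25 mM, in the dark; or 388 mM with 200 μM enzyme) in 50 mM Tris pH 7.5, 20 mM DTT, 40 mM NaCl. Enzyme mass measured by mass spectrometry against an inhibitor-free control; covalent adduct taken from a mass increase over native enzyme.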

Row | Structure (SMILES) | Activity
11 | O=c1cc(I)n([C@@H]2O[C@H](CP(=O)(O)O)[C@@H](O)[C@H]2F)c(=O)[nH]1 | Active
12 | [N-]=[N+]=Nc1cc(=O)[nH]c(=O)n1[C@@H]1O[C@H](COP(=O)(O)O)[C@@H](O)[C@H]1F | Active

Test system: not listed separately
Assay: Cytotoxicity against human OCI-AML1 cells
Format: functional, cell-based
Conditions: not given

Row | Structure (SMILES) | IC50
13 | N#Cc1cc(=O)[nH]c(=O)n1[C@@H]1O[C@H](CO)[C@@H](O)[C@H]1F | > 0.05 mM
14 | O=c1cc(I)n([C@@H]2O[C@H](CO)[C@@H](O)[C@H]2F)c(=O)[nH]1 | > 0.05 mM
15 | N#Cc1cn([C@@H]2O[C@H](CO)[C@@H](O)[C@H]2F)c(=O)[nH]c1=O | > 0.05 mM
16 | NC(=O)c1cc(=O)[nH]c(=O)n1[C@@H]1O[C@H](CO)[C@@H](O)[C@H]1F | > 0.05 mM
17 | [N-]=[N+]=Nc1cc(=O)[nH]c(=O)n1[C@@H]1O[C@H](CO)[C@@H](O)[C@H]1F | > 0.05 mM

Molecular target: Orotidine 5'-phosphate decarboxylase (Methanobacterium thermoautotrophicum, UniProt O26232)
Sequence (O26232 whole entry): as the sequence (O26232 whole entry, looked up) above
Assay: Irreversible inhibition of Methanobacterium thermoautotrophicum 5'-monophosphate decarboxylase
Conditions: not given

Row | Structure (SMILES) | Ki
18 | [N-]=[N+]=Nc1cc(=O)[nH]c(=O)n1[C@@H]1O[C@H](COP(=O)(O)O)[C@@H](O)[C@H]1F | 1.2 mM
